Measurements as given in ChEMBL document CHEMBL3259728, “Design, synthesis and biological evaluation of some novel substituted quinazolines as antitumor agents” (2014).

Assays:
Assay type in all cases: functional
K562 = experiment: Growth inhibition of human K562 cells assessed as cell growth at 10^-6 M after 48 hrs by SRB assay; details: K562, 48 h, read-out: Activity
ACHN = experiment: Growth inhibition of human ACHN cells assessed as cell growth at 10^-4 M after 48 hrs by SRB assay; details: read-out: Activity
Method in brief: (§1)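 Five-dose NCI panel protocol. Each dose (10^-4 to 10^-8 M, 10-fold steps) was given as 48 h continuous exposure, and protein was measured by SRB staining. Percentage growth at each level is [(Ti−Tz)/(C−Tz)]×100, where Tz is time-zero absorbance and C is untreated control.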

[1] = Growth inhibition of human SF539 cells assessed as cell growth at 10^-4 M after 48 hrs by SRB assay; details: SF-539, 48 h, read-out: Activity
[2] = Growth inhibition of human SF539 cells assessed as cell growth at 10^-8 M after 48 hrs by SRB assay; details: SF-539, 48 h, read-out: Activity
[3] = Growth inhibition of human OVCAR3 cells assessed as cell growth at 10^-7 M after 48 hrs by SRB assay; details: OVCAR-3, 48 h, read-out: Activity
[4] = Growth inhibition of human Hs578T cells assessed as cell growth at 10^-5 M after 48 hrs by SRB assay; details: Hs-578T, read-out: Activity
SF-268 = experiment: Growth inhibition of human SF268 cells assessed as cell growth at 10^-5 M after 48 hrs by SRB assay; details: SF-268, 48 h, read-out: Activity
SN12C [5] = experiment: Cytotoxicity against human SN12C cells after 48 hrs by SRB assay
Method in brief: (§2)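 NCI 60-cell-line panel of human tumour lines from nine cancer types. Continuous 48 h exposure at five 10-fold dilutions from 10^-4 to 10^-8 M, with 5-FU as positive control. SRB protein stain read spectrophotometrically at time zero, untreated control and each concentration. GI50, TGI and LC50 were derived from the [(Ti−Tz)/(C−Tz)]×100 growth relations, and out-of-range values are given as > or < the tested limits.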

MDA-MB-435 [6] = experiment: Growth inhibition of human MDA-MB-435 cells assessed as cell growth at 10^-4 M after 48 hrs by SRB assay; details: MDA-MB-435, 48 h, read-out: Activity
MDA-MB-435 [7] = experiment: Growth inhibition of human MDA-MB-435 cells assessed as cell growth at 10^-7 M after 48 hrs by SRB assay; details: MDA-MB-435, 48 h, read-out: Activity
HT-29 = experiment: Cytotoxicity against human HT-29 cells after 48 hrs by SRB assay; details: HT-29, 48 h; method in brief: as §2
COLO 205 = experiment: Growth inhibition of human COLO205 cells assessed as cell growth at 10^-6 M after 48 hrs by SRB assay; details: COLO 205, 48 h, read-out: Activity; method in brief: as §1
SN12C [8] = experiment: Growth inhibition of human SN12C cells assessed as cell growth at 10^-6 M after 48 hrs by SRB assay; details: read-out: Activity
NCI-H322M [9] = experiment: Growth inhibition of human NCI-H322M cells assessed as cell growth at 10^-4 M after 48 hrs by SRB assay; details: read-out: Activity
MDA-MB-231 [10] = experiment: Growth inhibition of human MDA-MB-231 cells assessed as cell growth at 10^-7 M after 48 hrs by SRB assay; details: MDA-MB-231, 48 h, read-out: Activity
MDA-MB-231 [11] = experiment: Growth inhibition of human MDA-MB-231 cells assessed as cell growth at 10^-8 M after 48 hrs by SRB assay; details: MDA-MB-231, 48 h, read-out: Activity
MDA-MB-435 [12] = experiment: Growth inhibition of human MDA-MB-435 cells assessed as cell growth at 10^-8 M after 48 hrs by SRB assay; details: MDA-MB-435, 48 h, read-out: Activity
NCI-H322M [13] = experiment: Growth inhibition of human NCI-H322M cells assessed as cell growth at 10^-7 M after 48 hrs by SRB assay; details: read-out: Activity
SK-OV-3 = experiment: Cytotoxicity against human SKOV3 cells after 48 hrs by SRB assay; details: SK-OV-3, 48 h; method in brief: as §2
T47D = experiment: Growth inhibition of human T47D cells assessed as cell growth at 10^-8 M after 48 hrs by SRB assay; details: read-out: Activity
HCT-116 = experiment: Cytotoxicity against human HCT116 cells after 48 hrs by SRB assay; details: HCT-116, 48 h; method in brief: as §2
[14] = Growth inhibition of human HCT15 cells assessed as cell growth at 10^-6 M after 48 hrs by SRB assay; details: HCT-15, 48 h, read-out: Activity
MDA-MB-231 [15] = experiment: Growth inhibition of human MDA-MB-231 cells assessed as cell growth at 10^-4 M after 48 hrs by SRB assay; details: MDA-MB-231, 48 h, read-out: Activity
[16] = Growth inhibition of human UACC257 cells assessed as cell growth at 10^-6 M after 48 hrs by SRB assay; details: UACC-257, 48 h, read-out: Activity
PC-3 = experiment: Growth inhibition of human PC3 cells assessed as cell growth at 10^-5 M after 48 hrs by SRB assay; details: PC-3, 48 h, read-out: Activity
[17] = Growth inhibition of human RXF393 cells assessed as cell growth at 10^-6 M after 48 hrs by SRB assay; details: RXF 393, 48 h, read-out: Activity
[18] = Growth inhibition of human SF295 cells assessed as cell growth at 10^-6 M after 48 hrs by SRB assay; details: SF-295, 48 h, read-out: Activity
NCI-H460 = experiment: Growth inhibition of human NCI-H460 cells assessed as cell growth at 10^-5 M after 48 hrs by SRB assay; details: NCI-H460, 48 h, read-out: Activity
[19] = Growth inhibition of human RXF393 cells assessed as cell growth at 10^-4 M after 48 hrs by SRB assay; details: RXF 393, 48 h, read-out: Activity
[20] = Growth inhibition of human UACC257 cells assessed as cell growth at 10^-5 M after 48 hrs by SRB assay; details: UACC-257, 48 h, read-out: Activity
NCI-H23 = experiment: Growth inhibition of human NCI-H23 cells assessed as cell growth at 10^-5 M after 48 hrs by SRB assay; details: NCI-H23, 48 h, read-out: Activity
[21] = Growth inhibition of human HCC2998 cells assessed as cell growth at 10^-5 M after 48 hrs by SRB assay; details: HCC 2998, 48 h, read-out: Activity
[22] = read-out: LC50 (the source's name)
[23] = read-out: pLC50 (the source's name) (converted)

## Cc1ccc(-c2nc3ccc(Cl)cc3c(=O)n2/N=C/c2ccccc2)cc1
K562
  growth at 1 µM: 92%
ACHN
  growth at 100 µM: 6%
[1]
  growth at 100 µM: 75%
[2]
  growth at 0.01 µM: 90%
[3]
  growth at 0.1 µM: 96%
[4]
  growth at 10 µM: 3%
SF-268
  growth at 10 µM: 50%
SN12C [5]; read-out: GI50
  GI50: 11.8 µM
SN12C [5]; [22]
  CC50: > 100 µM
SN12C [5]; read-out: TGI
  TGI: > 100 µM
SN12C [5]; read-out: pGI50 (converted)
  GI50: 11.7 µM
SN12C [5]; [23]
  CC50: > 100 µM
SN12C [5]; read-out: pTGI
  TGI: > 100 µM
MDA-MB-435 [6]
  growth at 100 µM: 57%
MDA-MB-435 [7]
  growth at 0.1 µM: 86%
HT-29; read-out: GI50
  GI50: 60.2 µM
HT-29; read-out: LC50
  LC50: > 100 µM
HT-29; read-out: TGI
  TGI: > 100 µM
HT-29; read-out: pGI50 (converted)
  GI50: 60.3 µM
HT-29; read-out: pLC50 (converted)
  LC50: > 100 µM
HT-29; read-out: pTGI
  TGI: > 100 µM
COLO 205
  growth at 1 µM: 119%
SN12C [8]
  growth at 1 µM: 91%
NCI-H322M [9]
  growth at 100 µM: 42%
MDA-MB-231 [10]
  growth at 0.1 µM: 99%
MDA-MB-231 [11]
  growth at 0.01 µM: 108%
MDA-MB-435 [12]
  growth at 0.01 µM: 98%
NCI-H322M [13]
  growth at 0.1 µM: 76%
SK-OV-3; read-out: GI50
  GI50: 2.89 µM
SK-OV-3; [22]
  CC50: > 100 µM
SK-OV-3; read-out: TGI
  TGI: 9.9 µM
SK-OV-3; read-out: pGI50 (converted)
  GI50: 2.88 µM
SK-OV-3; [23]
  CC50: > 100 µM
SK-OV-3; read-out: pTGI (converted)
  TGI: 10 µM
T47D
  growth at 0.01 µM: 89%
HCT-116; read-out: GI50
  GI50: 5.51 µM
HCT-116; [22]
  CC50: > 100 µM
HCT-116; read-out: TGI
  TGI: > 100 µM
HCT-116; read-out: pGI50 (converted)
  GI50: 5.5 µM
HCT-116; [23]
  CC50: > 100 µM
HCT-116; read-out: pTGI
  TGI: > 100 µM
[14]
  growth at 1 µM: 93%
MDA-MB-231 [15]
  growth at 100 µM: 16%
[16]
  growth at 1 µM: 97%
PC-3
  growth at 10 µM: 66%
[17]
  growth at 1 µM: 90%
[18]
  growth at 1 µM: 80%
NCI-H460
  growth at 10 µM: 23%
[19]
  growth at 100 µM: 19%
[20]
  growth at 10 µM: 73%
NCI-H23
  growth at 10 µM: 65%
[21]
  growth at 10 µM: 96%
